Assay results taken from paper PMC6613170 (Proceedings of the National Academy of Sciences of the …, 2019).

How the values were obtained:
CFTR = CFTR assay; assay type: cell-based, canine; conditions: 100 nM PGE2
PDE4C3 = PDE4C3 (Homo sapiens, UniProt Q08493); experiment: cAMP phosphodiesterase assay, long isoform PDE4C3; assay type: biochemical
In short: (§1)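 PDE4 constructs, including site-directed mutants, are expressed from pcDNA3.1 in transfected mammalian cells. Cells are lysed mechanically in KHEM buffer (50 mM KCl, 10 mM EGTA, 50 mM Hepes, 1.92 mM MgCl2, pH 7.4). Lysate is cleared at 2,000 × g for 10 min, then 100,000 × g for 30 min. Supernatant (200 ng–1 µg protein per reaction, BCA) is assayed for cAMP hydrolysis for 10 min under linear conditions.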

OX161 cells = experiment: OX161 cyst assay; assay type: cell-based, human
PDE4B1 = PDE4B1 (Homo sapiens, UniProt Q07343); experiment: cAMP phosphodiesterase assay, long isoform PDE4B1; assay type: biochemical
Sequence of PDE4B1 (Q07343 whole entry, species assumed, canonical isoform): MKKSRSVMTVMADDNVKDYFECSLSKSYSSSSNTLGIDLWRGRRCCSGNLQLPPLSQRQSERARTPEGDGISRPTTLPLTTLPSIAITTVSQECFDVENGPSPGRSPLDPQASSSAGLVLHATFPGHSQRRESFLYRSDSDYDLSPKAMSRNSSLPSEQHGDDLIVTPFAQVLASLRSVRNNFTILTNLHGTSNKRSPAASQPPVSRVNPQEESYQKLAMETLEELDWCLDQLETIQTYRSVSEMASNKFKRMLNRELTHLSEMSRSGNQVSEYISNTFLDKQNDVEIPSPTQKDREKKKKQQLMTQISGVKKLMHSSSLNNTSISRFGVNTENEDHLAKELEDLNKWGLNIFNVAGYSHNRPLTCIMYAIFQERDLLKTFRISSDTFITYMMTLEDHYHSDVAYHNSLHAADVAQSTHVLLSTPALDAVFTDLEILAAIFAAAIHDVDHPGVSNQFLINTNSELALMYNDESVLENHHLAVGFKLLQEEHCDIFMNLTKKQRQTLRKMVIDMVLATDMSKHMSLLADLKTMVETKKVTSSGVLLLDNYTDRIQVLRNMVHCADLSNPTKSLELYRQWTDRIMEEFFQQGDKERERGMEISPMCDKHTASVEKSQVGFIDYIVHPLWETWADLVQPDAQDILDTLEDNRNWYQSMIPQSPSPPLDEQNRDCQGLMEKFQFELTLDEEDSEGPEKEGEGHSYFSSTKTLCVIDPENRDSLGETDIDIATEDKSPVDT
In short: as §1

MDCK cells [1] = experiment: cAMP ELISA in forskolin-challenged MDCK cells; assay type: cell-based, canine; conditions: 15 min
In short: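 MDCK cells in 2D culture (DMEM, 10% FBS) are pretreated for 1 h with test compound (3 µM), with or without roflumilast (100 nM), then challenged with forskolin (3 µM, 15 min). Intracellular and extracellular cAMP are measured with a commercial cAMP ELISA kit. Intracellular data are mean ± SD of n = 7 experiments; extracellular data come from three independent experiments.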

MDCK cells [2] = experiment: MDCK cyst assay; assay type: cell-based, canine
[3] = system: primary human ADPKD cells; experiment: Primary human ADPKD cell viability; assay type: cell-based; conditions: unstimulated and vasopressin-treated cultures
In short: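 Primary epithelial cells cultured from single kidney cysts of a patient with ADPKD, kept in supplier's proprietary media. For the cyst assay, cells were grown in biogels with RenalCyte media in 96- or 384-well format. Viability was read as luminescence-based detection of ATP as a function of living cells.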

S126D:S133D-PDE4D5 = S126D:S133D-PDE4D5 (Homo sapiens, UniProt Q08499, S190D/S197D); experiment: cAMP phosphodiesterase assay, PKA/MK2 double phosphomimetic mutant; assay type: biochemical; conditions: relative to S126D-PDE4D5
Sequence of S126D:S133D-PDE4D5 (Q08499 1-745 isoform Q08499-6 S126D/S133D): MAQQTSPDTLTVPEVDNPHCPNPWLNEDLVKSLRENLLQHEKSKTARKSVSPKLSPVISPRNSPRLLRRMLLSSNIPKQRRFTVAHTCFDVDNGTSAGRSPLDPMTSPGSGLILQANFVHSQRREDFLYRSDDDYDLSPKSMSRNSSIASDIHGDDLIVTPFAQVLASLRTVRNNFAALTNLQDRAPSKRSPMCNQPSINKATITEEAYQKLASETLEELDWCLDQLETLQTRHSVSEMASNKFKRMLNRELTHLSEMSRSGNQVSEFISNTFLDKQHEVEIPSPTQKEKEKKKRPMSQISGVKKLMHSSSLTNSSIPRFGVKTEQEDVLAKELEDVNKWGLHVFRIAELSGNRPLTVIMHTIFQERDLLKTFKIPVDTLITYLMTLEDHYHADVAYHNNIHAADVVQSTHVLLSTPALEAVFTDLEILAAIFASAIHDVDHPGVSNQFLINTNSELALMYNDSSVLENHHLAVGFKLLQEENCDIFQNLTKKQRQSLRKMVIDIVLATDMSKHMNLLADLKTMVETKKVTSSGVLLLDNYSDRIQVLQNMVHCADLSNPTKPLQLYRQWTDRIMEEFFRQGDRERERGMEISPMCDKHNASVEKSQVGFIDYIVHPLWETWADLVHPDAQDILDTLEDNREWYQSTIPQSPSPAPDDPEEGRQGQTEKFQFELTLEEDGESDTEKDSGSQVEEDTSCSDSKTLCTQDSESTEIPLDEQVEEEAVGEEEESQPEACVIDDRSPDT
In short: as §1

[4] = system: short isoforms of PDE4A, B, and D families; experiment: cAMP phosphodiesterase assay, short PDE4 isoforms; assay type: biochemical
In short: as §1

[5] = system: primary human ADPKD cells; experiment: Primary human kidney cell cyst assay; assay type: cell-based
In short: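 Primary epithelial cells from single kidney cysts of an ADPKD patient are grown in biogels with RenalCyte medium. Cysts form spontaneously or with 10 nM vasopressin, across graded test compound concentrations. Cysts are counted by manual imaging or automated whole-well imaging. Values are given as SD of four treatments.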

MDCK cells [6] = experiment: xCELLigence impedance-based proliferation assay; assay type: cell-based, canine; conditions: 2D culture; MR-L2 added 24 h after inception
In short: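 MDCK cells are plated at 5,000 cells per well in 2D culture and left to adhere for 24 h. Test compound is then added, and cell number is followed by xCELLigence electrical-impedance monitoring.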

DD1-R499D-PDE4D5 = DD1-R499D-PDE4D5 (Homo sapiens, UniProt Q08499, N238A/N239A/R237A/R563D); experiment: cAMP phosphodiesterase assay, dimerization-deficient mutant; assay type: biochemical
Sequence of DD1-R499D-PDE4D5 (Q08499 1-745 isoform Q08499-6 R173A/N174A/N175A/R499D): as the sequence (Q08499 1-745 isoform Q08499-6 S126D/S133D) above, with D126S, D133S, R173A, N174A, N175A, R499D counted along it
In short: (§2)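 PDE4 constructs were expressed from pcDNA3.1 (mutants by site-directed mutagenesis) after lipid transfection into mammalian cells. Lysate was spun at 2,000 × g for 10 min, then 100,000 × g for 30 min, and supernatant protein was measured by BCA. cAMP hydrolysis used 200 ng–1 µg protein per reaction for 10 min, within the linear range.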

S133D-PDE4D5 = S133D-PDE4D5 (Homo sapiens, UniProt Q08499, S197D); experiment: cAMP phosphodiesterase assay, MK2 phosphomimetic mutant; assay type: biochemical
Sequence of S133D-PDE4D5 (Q08499 1-745 isoform Q08499-6 S133D): as the sequence (Q08499 1-745 isoform Q08499-6 S126D/S133D) above, with D126S counted along it
In short: as §2

PDE4A4 = PDE4A4 (Homo sapiens, UniProt P27815); experiment: cAMP phosphodiesterase assay, long isoform PDE4A4; assay type: biochemical; conditions: compared with the other long isoforms
Sequence of PDE4A4 (P27815 whole entry, canonical isoform): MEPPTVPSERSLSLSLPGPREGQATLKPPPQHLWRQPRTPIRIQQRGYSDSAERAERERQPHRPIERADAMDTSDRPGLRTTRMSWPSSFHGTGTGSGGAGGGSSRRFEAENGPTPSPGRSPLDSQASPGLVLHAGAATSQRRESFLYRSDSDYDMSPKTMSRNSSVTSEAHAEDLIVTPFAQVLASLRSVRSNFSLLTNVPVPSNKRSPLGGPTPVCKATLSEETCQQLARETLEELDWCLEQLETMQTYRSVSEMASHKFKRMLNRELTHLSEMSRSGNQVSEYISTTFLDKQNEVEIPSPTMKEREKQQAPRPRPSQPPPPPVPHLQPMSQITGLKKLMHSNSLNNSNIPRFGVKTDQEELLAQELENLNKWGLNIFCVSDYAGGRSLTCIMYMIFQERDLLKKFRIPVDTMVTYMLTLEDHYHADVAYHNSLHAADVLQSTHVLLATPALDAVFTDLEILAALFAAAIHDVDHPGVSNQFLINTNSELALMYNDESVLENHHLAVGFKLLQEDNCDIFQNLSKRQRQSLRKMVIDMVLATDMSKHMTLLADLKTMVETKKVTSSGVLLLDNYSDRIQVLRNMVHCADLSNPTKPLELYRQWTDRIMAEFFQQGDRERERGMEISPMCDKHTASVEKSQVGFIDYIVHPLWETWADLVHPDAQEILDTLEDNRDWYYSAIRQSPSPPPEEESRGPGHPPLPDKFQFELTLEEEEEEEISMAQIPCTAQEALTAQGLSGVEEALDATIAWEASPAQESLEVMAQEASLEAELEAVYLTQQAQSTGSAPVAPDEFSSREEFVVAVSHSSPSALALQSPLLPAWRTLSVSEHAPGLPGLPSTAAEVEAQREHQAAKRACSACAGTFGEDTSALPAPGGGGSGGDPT
In short: as §2

human long form PDE4D5 = human long form PDE4D5 (Homo sapiens, UniProt Q08499); experiment: cAMP phosphodiesterase assay, long isoform PDE4D5; assay type: biochemical
Sequence of human long form PDE4D5 (Q08499 1-745 isoform Q08499-6): as the sequence (Q08499 1-745 isoform Q08499-6 S126D/S133D) above, with D126S, D133S counted along it
In short: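 Human PDE4D5 is expressed from pcDNA3.1 in transfected mammalian cells. The 100,000 × g supernatant of KHEM-buffer lysates (200 ng–1 µg protein) is assayed for cAMP hydrolysis for 10 min under linear conditions, with test compound at 3, 10, 30 and 100 µM. Velocity is analysed by Eadie–Hofstee plot to give Vmax and Km for cAMP.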

Ser651Asp-PDE4D5 = Ser651Asp-PDE4D5 (Homo sapiens, UniProt Q08499, S715D); experiment: cAMP phosphodiesterase assay, Erk phosphomimetic mutant; assay type: biochemical
Sequence of Ser651Asp-PDE4D5 (Q08499 1-745 isoform Q08499-6 S651D): as the sequence (Q08499 1-745 isoform Q08499-6 S126D/S133D) above, with D126S, D133S, S651D counted along it
In short: as §2

[7] = system: truncated core catalytic domain of PDE4D without UCR1, UCR2, and C-terminal tail; experiment: cAMP phosphodiesterase assay, truncated catalytic domain construct; assay type: biochemical; conditions: n = 4
In short: as §1

MDCK cells [8] = experiment: DNA normalized ATP levels in MDCK cystic cultures; assay type: cell-based, canine; conditions: MR-L2 3 µM; ± SD

Sequence of PDE4C3 (Q08493 1-680 isoform Q08493-3, species assumed): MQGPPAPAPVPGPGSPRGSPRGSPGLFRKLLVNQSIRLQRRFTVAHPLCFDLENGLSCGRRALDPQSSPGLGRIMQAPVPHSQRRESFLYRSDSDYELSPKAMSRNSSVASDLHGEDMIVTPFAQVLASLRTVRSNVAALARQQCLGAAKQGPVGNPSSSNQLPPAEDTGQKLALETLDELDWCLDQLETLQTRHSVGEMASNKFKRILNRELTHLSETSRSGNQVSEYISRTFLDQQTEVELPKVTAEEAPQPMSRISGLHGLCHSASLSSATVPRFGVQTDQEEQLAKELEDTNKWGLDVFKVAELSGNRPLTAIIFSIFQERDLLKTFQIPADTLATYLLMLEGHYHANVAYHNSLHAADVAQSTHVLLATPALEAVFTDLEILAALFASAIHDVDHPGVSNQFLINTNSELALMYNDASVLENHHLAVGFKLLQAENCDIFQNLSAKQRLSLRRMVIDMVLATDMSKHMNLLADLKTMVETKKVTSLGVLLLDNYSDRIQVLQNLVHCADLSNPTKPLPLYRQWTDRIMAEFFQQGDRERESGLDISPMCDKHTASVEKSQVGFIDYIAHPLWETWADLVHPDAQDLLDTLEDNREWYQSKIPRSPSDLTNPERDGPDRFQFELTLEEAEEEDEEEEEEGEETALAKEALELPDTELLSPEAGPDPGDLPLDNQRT

SMILES: O=C(O)c1ccc(/C=C2\SC(=S)N(c3cccc(C(F)(F)F)c3)C2=O)cc1 [CFTRINH172, reference compound]
- PGE2-induced membrane depolarization (CFTR; CFTR inhibitor 100 µM): reversed

SMILES: CCc1nc(-c2ccc(Cl)c(F)c2)nn1CC(=O)NCc1cc(Cl)cc(Cl)c1 [MR-L2, 2-(3-(4-chloro-3-fluorophenyl)-5-ethyl-1H-1,2,4-triazol-1-yl)-N-(3,5-dichlorobenzyl)acetamide]
- activation of PDE4C3 (PDE4C3): activates
- PGE2-stimulated cystogenesis of OX161 cells (OX161 cells; concentration-dependent): attenuated
- activation of PDE4B1 (PDE4B1): activates
- intracellular cAMP elevation in response to forskolin (MDCK cells [1]; 1-h pretreatment with MR-L2, forskolin 3 µM): significantly suppressed cAMP elevation
- extracellular level of cAMP (MDCK cells [1]; MR-L2 3 µM, 1 h before forskolin 3 µM): significantly reduced
- PGE2-stimulated cyst formation (MDCK cells [2]; MR-L2 3 µM, incremental PGE2 concentrations): suppressed
- forskolin-induced cyst formation (MDCK cells [2]; MR-L2 3 µM, incremental forskolin concentrations): suppressed forskolin-induced cyst formation
- EC50 (MDCK cells [2]; read-out: EC50, suppression of PGE2-induced cyst formation, PGE2 300 nM): 1000 nM
- cell viability [3]: without adversely affecting cell viability
- activation of S126D:S133D-PDE4D5 (S126D:S133D-PDE4D5): partially restore sensitivity
- activation of short PDE4 isoforms [4]: did not activate
- number of cysts formed in 3D culture ([5]; unstimulated (spontaneous cyst formation)): clearly suppressed the number of cysts
- number of cysts formed in 3D culture ([5]; vasopressin-treated (10 nM)): clearly suppressed the number of cysts
- effect on cell number (cytotoxicity) (MDCK cells [6]): no effect
- activation of DD1-R499D-PDE4D5 (DD1-R499D-PDE4D5): complete loss of sensitivity to activation
- activation of S133D-PDE4D5 (S133D-PDE4D5): activated by MR-L2 to a similar extent to wild-type PDE4D5
- PGE2-elicited CFTR activity (membrane depolarization) (CFTR; MR-L2 preincubation 40 min): clearly suppressed in a concentration-dependent manner
- activation of PDE4A4 (PDE4A4): slightly enhanced magnitude of activation
- mode of action on cAMP hydrolysis by PDE4D5 (human long form PDE4D5): reversible, noncompetitive activator
- increase in activity over basal levels (human long form PDE4D5; maximally effective concentrations of MR-L2): ~60%
- activation of Ser651Asp-PDE4D5 (Ser651Asp-PDE4D5): comparable increase in activity to that seen when employing wild-type PDE4D5
- activation of truncated core catalytic domain of PDE4D [7]: does not activate
- reduction in the ATP/DNA ratio (MDCK cells [8]): 15.6 ± 30%

SMILES: O=C(Nc1c(Cl)cncc1Cl)c1ccc(OC(F)F)c(OCC2CC2)c1 [roflumilast, reference compound]
- effect on suppression of forskolin-stimulated cAMP accumulation by MR-L2 (3 µM) (MDCK cells [1]; roflumilast 100 nM cotreatment, forskolin 3 µM): ablated the suppressive effect of MR-L2
- effect on suppression of cystogenesis by MR-L2 (3 µM) (MDCK cells [2]; roflumilast 100 nM, PGE2 300 nM): interdict the suppression of cystogenesis

SMILES: COc1ccc(C2CNC(=O)C2)cc1OC1CCCC1 (stereo not shown) [rolipram, reference compound]
- cystogenesis of OX161 cells (OX161 cells; challenge with rolipram, 3D culture): enhanced
- effect on agonist-driven (PGE2-induced) cyst formation (MDCK cells [2]; increasing concentrations of rolipram): exacerbates agonist-driven cyst formation in a concentration-dependent manner
